Reference: ChEMBL document CHEMBL4364301 (Eur J Med Chem, 2019)
pIC50: −log10 of the molar value.

Columns and labels:
Assay type in all cases: functional
DU-145 [1] = assay: Antiproliferative activity against human DU145 cells assessed as reduction in cell growth incubated for 96 hrs by propidium iodide based 2D monolayer assay; details: DU-145, 96 h
Outline: (§1)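 After 24 h recovery, compound in medium or medium alone (control wells) was added at 10 half-log concentrations from 0.0032 to 100 µM, in triplicate, with at most 0.3% DMSO. After 96 h, wells were PBS-washed, stained with 7 µg/ml PI and 0.1% Triton X-100, and fluorescence read at 530/620 nm. IC50 came from a 4-parameter fit, geometric mean.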

LNCaP [2] = assay: Antiproliferative activity against human LNCAP cells assessed as reduction in cell growth incubated for 96 hrs by propidium iodide based 2D monolayer assay; outline: as §1
VCaP [3] = assay: Antiproliferative activity against human VCaP cells assessed as reduction in cell growth incubated for 96 hrs by propidium iodide based 2D monolayer assay
Outline: (§2)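 VCaP cells in RPMI 1640 with 10% FCS at 37 °C, 5% CO2, seeded 4,000–20,000 cells/well and left 24 h before dosing. Compounds from DMSO stocks were diluted in half-log steps in medium, 10 concentrations 0.0032–100 μM, triplicate wells, max 0.3% DMSO. After 96 h, cells were washed, stained with 7 μg/ml propidium iodide plus 0.1% Triton X-100 for 1–2 h at room temperature, and fluorescence read at ex 530/em 620 nm.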

VCaP [4] = assay: Antiproliferative activity against human VCaP cells assessed as T/C value at 3.2 x 10^-3 uM incubated for 96 hrs by propidium iodide based 2D monolayer assay; outline: as §2
VCaP [5] = assay: Antiproliferative activity against human VCaP cells assessed as T/C value at 1 x 10^-2 uM incubated for 96 hrs by propidium iodide based 2D monolayer assay
Outline: as §1, with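 “Cells were kept in RPMI 1640 with 25 mM HEPES, 10% FCS and gentamicin at 37 °C under 5% CO2, and plated at 4,000-20,000 cells/well. After 24” for “After 24”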

VCaP [6] = assay: Antiproliferative activity against human VCaP cells assessed as T/C value at 3.2 x 10^-2 uM incubated for 96 hrs by propidium iodide based 2D monolayer assay; outline: as §2
VCaP [7] = assay: Antiproliferative activity against human VCaP cells assessed as T/C value at 1 x 10^-1 uM incubated for 96 hrs by propidium iodide based 2D monolayer assay
Outline: as §1, with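 “Cells were kept in RPMI 1640 with 25 mM HEPES, 10% FCS and gentamicin at 37 °C under 5% CO2, and plated at 4,000-20,000 cells/well. After 24” for “After 24”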

VCaP [8] = assay: Antiproliferative activity against human VCaP cells assessed as T/C value at 3.2 x 10^-1 uM incubated for 96 hrs by propidium iodide based 2D monolayer assay; outline: as §2
VCaP [9] = assay: Antiproliferative activity against human VCaP cells assessed as T/C value at 1 uM incubated for 96 hrs by propidium iodide based 2D monolayer assay
Outline: as §1, with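 “Cells were kept in RPMI 1640 with 25 mM HEPES, 10% FCS and gentamicin at 37 °C under 5% CO2, and plated at 4,000-20,000 cells/well. After 24” for “After 24”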

VCaP [10] = assay: Antiproliferative activity against human VCaP cells assessed as T/C value at 1 x 10^1 uM incubated for 96 hrs by propidium iodide based 2D monolayer assay
Outline: as §1, with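 “Cells were kept in RPMI 1640 with 25 mM HEPES, 10% FCS and gentamicin at 37 °C under 5% CO2, and plated at 4,000-20,000 cells/well. After 24” for “After 24”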

VCaP [11] = assay: Antiproliferative activity against human VCaP cells assessed as T/C value at 3.2 x 10^1 uM incubated for 96 hrs by propidium iodide based 2D monolayer assay; outline: as §2
VCaP [12] = assay: Antiproliferative activity against human VCaP cells assessed as T/C value at 1 x 10^2 uM incubated for 96 hrs by propidium iodide based 2D monolayer assay
Outline: as §1, with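 “Cells were kept in RPMI 1640 with 25 mM HEPES, 10% FCS and gentamicin at 37 °C under 5% CO2, and plated at 4,000-20,000 cells/well. After 24” for “After 24”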

LNCaP [13] = assay: Antiproliferative activity against human LNCAP cells assessed as T/C value at 3.2 x 10^-3 uM incubated for 96 hrs by propidium iodide based 2D monolayer assay
Outline: as §1, with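 “Cells were kept in RPMI 1640 with 25 mM HEPES, 10% FCS and gentamicin at 37 °C under 5% CO2, and plated at 4,000-20,000 cells/well. After 24” for “After 24”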

LNCaP [14] = assay: Antiproliferative activity against human LNCAP cells assessed as T/C value at 3.2 x 10^-2 uM incubated for 96 hrs by propidium iodide based 2D monolayer assay
Outline: as §1, with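 “Cells were kept in RPMI 1640 with 25 mM HEPES, 10% FCS and gentamicin at 37 °C under 5% CO2, and plated at 4,000-20,000 cells/well. After 24” for “After 24”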

LNCaP [15] = assay: Antiproliferative activity against human LNCAP cells assessed as T/C value at 1 x 10^-1 uM incubated for 96 hrs by propidium iodide based 2D monolayer assay
Outline: as §1, with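 “Cells were kept in RPMI 1640 with 25 mM HEPES, 10% FCS and gentamicin at 37 °C under 5% CO2, and plated at 4,000-20,000 cells/well. After 24” for “After 24”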

LNCaP [16] = assay: Antiproliferative activity against human LNCAP cells assessed as T/C value at 1 uM incubated for 96 hrs by propidium iodide based 2D monolayer assay
Outline: as §1, with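 “Cells were kept in RPMI 1640 with 25 mM HEPES, 10% FCS and gentamicin at 37 °C under 5% CO2, and plated at 4,000-20,000 cells/well. After 24” for “After 24”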

LNCaP [17] = assay: Antiproliferative activity against human LNCAP cells assessed as T/C value at 3.2 uM incubated for 96 hrs by propidium iodide based 2D monolayer assay
Outline: as §1, with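 “Cells were kept in RPMI 1640 with 25 mM HEPES, 10% FCS and gentamicin at 37 °C under 5% CO2, and plated at 4,000-20,000 cells/well. After 24” for “After 24”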

LNCaP [18] = assay: Antiproliferative activity against human LNCAP cells assessed as T/C value at 1 x 10^2 uM incubated for 96 hrs by propidium iodide based 2D monolayer assay
Outline: as §1, with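 “Cells were kept in RPMI 1640 with 25 mM HEPES, 10% FCS and gentamicin at 37 °C under 5% CO2, and plated at 4,000-20,000 cells/well. After 24” for “After 24”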

CWR22R [19] = assay: Antiproliferative activity against human 22Rv1 cells assessed as T/C value at 3.2 x 10^-3 uM incubated for 96 hrs by propidium iodide based 2D monolayer assay
Outline: as §1, with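 “Cells were kept in RPMI 1640 with 25 mM HEPES, 10% FCS and gentamicin at 37 °C under 5% CO2, and plated at 4,000-20,000 cells/well. After 24” for “After 24”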

CWR22R [20] = assay: Antiproliferative activity against human 22Rv1 cells assessed as T/C value at 1 x 10^-2 uM incubated for 96 hrs by propidium iodide based 2D monolayer assay
Outline: as §1, with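 “Cells were kept in RPMI 1640 with 25 mM HEPES, 10% FCS and gentamicin at 37 °C under 5% CO2, and plated at 4,000-20,000 cells/well. After 24” for “After 24”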

CWR22R [21] = assay: Antiproliferative activity against human 22Rv1 cells assessed as T/C value at 3.2 x 10^-2 uM incubated for 96 hrs by propidium iodide based 2D monolayer assay
Outline: as §1, with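 “Cells were kept in RPMI 1640 with 25 mM HEPES, 10% FCS and gentamicin at 37 °C under 5% CO2, and plated at 4,000-20,000 cells/well. After 24” for “After 24”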

CWR22R [22] = assay: Antiproliferative activity against human 22Rv1 cells assessed as T/C value at 1 x 10^-1 uM incubated for 96 hrs by propidium iodide based 2D monolayer assay
Outline: as §1, with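 “Cells were kept in RPMI 1640 with 25 mM HEPES, 10% FCS and gentamicin at 37 °C under 5% CO2, and plated at 4,000-20,000 cells/well. After 24” for “After 24”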

CWR22R [23] = assay: Antiproliferative activity against human 22Rv1 cells assessed as T/C value at 3.2 x 10^-1 uM incubated for 96 hrs by propidium iodide based 2D monolayer assay
Outline: as §1, with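 “Cells were kept in RPMI 1640 with 25 mM HEPES, 10% FCS and gentamicin at 37 °C under 5% CO2, and plated at 4,000-20,000 cells/well. After 24” for “After 24”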

CWR22R [24] = assay: Antiproliferative activity against human 22Rv1 cells assessed as T/C value at 1 uM incubated for 96 hrs by propidium iodide based 2D monolayer assay
Outline: as §1, with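 “Cells were kept in RPMI 1640 with 25 mM HEPES, 10% FCS and gentamicin at 37 °C under 5% CO2, and plated at 4,000-20,000 cells/well. After 24” for “After 24”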

CWR22R [25] = assay: Antiproliferative activity against human 22Rv1 cells assessed as T/C value at 1 x 10^1 uM incubated for 96 hrs by propidium iodide based 2D monolayer assay
Outline: as §1, with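 “Cells were kept in RPMI 1640 with 25 mM HEPES, 10% FCS and gentamicin at 37 °C under 5% CO2, and plated at 4,000-20,000 cells/well. After 24” for “After 24”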

CWR22R [26] = assay: Antiproliferative activity against human 22Rv1 cells assessed as T/C value at 3.2 x 10^1 uM incubated for 96 hrs by propidium iodide based 2D monolayer assay
Outline: as §1, with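 “Cells were kept in RPMI 1640 with 25 mM HEPES, 10% FCS and gentamicin at 37 °C under 5% CO2, and plated at 4,000-20,000 cells/well. After 24” for “After 24”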

DU-145 [27] = assay: Antiproliferative activity against human DU145 cells assessed as T/C value at 3.2 x 10^-3 uM incubated for 96 hrs by propidium iodide based 2D monolayer assay; outline: as §1
DU-145 [28] = assay: Antiproliferative activity against human DU145 cells assessed as T/C value at 1 x 10^-2 uM incubated for 96 hrs by propidium iodide based 2D monolayer assay; outline: as §1
DU-145 [29] = assay: Antiproliferative activity against human DU145 cells assessed as T/C value at 1 x 10^-1 uM incubated for 96 hrs by propidium iodide based 2D monolayer assay; outline: as §1
DU-145 [30] = assay: Antiproliferative activity against human DU145 cells assessed as T/C value at 3.2 x 10^-1 uM incubated for 96 hrs by propidium iodide based 2D monolayer assay; outline: as §1
DU-145 [31] = assay: Antiproliferative activity against human DU145 cells assessed as T/C value at 1 uM incubated for 96 hrs by propidium iodide based 2D monolayer assay; outline: as §1
DU-145 [32] = assay: Antiproliferative activity against human DU145 cells assessed as T/C value at 1 x 10^2 uM incubated for 96 hrs by propidium iodide based 2D monolayer assay
Outline: as §1, with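 “Cells were kept in RPMI 1640 with 25 mM HEPES, 10% FCS and gentamicin at 37 °C under 5% CO2, and plated at 4,000-20,000 cells/well. After 24” for “After 24”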

pIC50 (DU-145 [1]): 4.00
pIC50 (LNCaP [2]): 5.47
pIC50 (VCaP [3]): 4.00
Structure (SMILES): CC1(C)C(=O)N(c2cccc(S(F)(F)(F)(F)F)c2)C(=S)N1c1cccc(C(F)(F)F)c1
IC70 (DU-145 [1]): > 100 µM
IC70 (LNCaP [2]): 4.31 µM
IC70 (VCaP [3]): > 100 µM
T/C (VCaP [4]): 104%
T/C (VCaP [5]): 82%
T/C (VCaP [6]): 87%
T/C (VCaP [7]): 80%
T/C (VCaP [8]): 87%
T/C (VCaP [9]): 84%
T/C (VCaP [10]): 74%
T/C (VCaP [11]): 63%
T/C (VCaP [12]): 60%
T/C (LNCaP [13]): 92%
T/C (LNCaP [14]): 73%
T/C (LNCaP [15]): 91%
T/C (LNCaP [16]): 74%
T/C (LNCaP [17]): 63%
T/C (LNCaP [18]): 22%
T/C (CWR22R [19]): 94%
T/C (CWR22R [20]): 96%
T/C (CWR22R [21]): 96%
T/C (CWR22R [22]): 96%
T/C (CWR22R [23]): 98%
T/C (CWR22R [24]): 85%
T/C (CWR22R [25]): 69%
T/C (CWR22R [26]): 58%
T/C (DU-145 [27]): 101%
T/C (DU-145 [28]): 94%
T/C (DU-145 [29]): 101%
T/C (DU-145 [30]): 108%
T/C (DU-145 [31]): 108%
T/C (DU-145 [32]): 76%
